Most compounds without a hit are left out; they make up all but 2.1% or so of the library.
EWS-Fli inh – EWS/Fli-driven NR0B1 reporter inhibitors, primary screen, A673 cells, NR0B1 luciferase, luminescence, MLPCN library; 350,000 compounds, 0.67% hits; inhibition, % at 12.6 µM; viability-normalised;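 active = mean inhibition of at least 50% after viability correction, with every replicate also passing that limit; inconclusive = mean reaches 50% but only one of two replicates passes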;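 note: firefly luciferase signal divided by Alamar Blue viability fluorescence both relative to DMSO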
PAX8 reporter – inhibitors of PAX8-driven TPO luciferase reporter, primary screen, RMG-I cells, single concentration. SteadyGlo, 24 h. inhibition, % at 12.6 µM. 360,000 compounds, 1.2% hits. AID 652154, 2013;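 active = mean replicate inhibition at least 60% with every replicate also reaching 60%; inconclusive = only one of the two criteria is met; inactive = mean below 60% and not all replicates reaching 60%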;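 note: luciferase light reporting Pax8 driven TPO promoter activity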
PGC1a acetyl inh – inhibitors of PGC1a acetylation signal, primary screen, cell-based, U2OS, AlphaScreen, inhibitor mode; 350,000 compounds, 0.17% hits; AlphaScreen anti-acetyl-lysine; with virally co-expressed GCN5 acetyltransferase; AID 651687, 2012; inhibition, % at 15.6 µM;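 active = every replicate shows inhibition of at least 40%; inconclusive = mean inhibition at least 40% but some replicate below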
INS-1E GSIS act – GLuc luminescence reporter in INS-1E cells, primary screen for activators of glucose-dependent secretion of insulin | INS-1E GLuc reporter insulin secretion, 2-3 h | AID 743287, 2014 | 370,000 compounds, 0.61% hits | activation, % at 16.6 µM;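 active = lowest replicate activation of at least 40%, so every replicate reaches that level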
XiGFP reactiv – activators of inactive X chromosome reactivation, primary screen, imaging, XiGFP fibroblasts, GFP high-content imaging, set 2; 360,000 compounds, 0.055% hits; activation, % at 7.58 µM; AID 743238, 2013; XiGFP mouse fibroblasts, % GFP-positive cells imaging, 3 d; cells co-treated with 5-aza-dC sensitizer; scaled so ellipticine positive control = 100%;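 active = mean normalized replicate activation at least 10% and every replicate at or above 10%; inconclusive = only one of the two criteria met; inactive = mean below 10% and not all replicates reach 10%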
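Schedule: 3 d treatment, 15 min room-temperature fixation; system: 68-5-11 XiGFP fibroblast line; buffer or medium: DMEM plus 5-aza-dC sensitizer; control set: ellipticine 6 µM positive control; compound: one concentration, pinned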
AF4-AF9 inh – inhibitors of AF4 peptide binding to AF9, primary screen, biochemical, AlphaScreen, biotin-AF4 peptide, FLAG-AF9, single point; Protein AF-9 (Homo sapiens), P42568; 350,000 compounds, 0.47% hits; inhibition, % at 10 µM;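 active = every replicate reaching a set inhibition limit, whatever the replicate mean, cut at about 25% in these data; inconclusive = mean inhibition reaches that limit but some replicates miss it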
Target sequence (P42568 whole entry, looked up): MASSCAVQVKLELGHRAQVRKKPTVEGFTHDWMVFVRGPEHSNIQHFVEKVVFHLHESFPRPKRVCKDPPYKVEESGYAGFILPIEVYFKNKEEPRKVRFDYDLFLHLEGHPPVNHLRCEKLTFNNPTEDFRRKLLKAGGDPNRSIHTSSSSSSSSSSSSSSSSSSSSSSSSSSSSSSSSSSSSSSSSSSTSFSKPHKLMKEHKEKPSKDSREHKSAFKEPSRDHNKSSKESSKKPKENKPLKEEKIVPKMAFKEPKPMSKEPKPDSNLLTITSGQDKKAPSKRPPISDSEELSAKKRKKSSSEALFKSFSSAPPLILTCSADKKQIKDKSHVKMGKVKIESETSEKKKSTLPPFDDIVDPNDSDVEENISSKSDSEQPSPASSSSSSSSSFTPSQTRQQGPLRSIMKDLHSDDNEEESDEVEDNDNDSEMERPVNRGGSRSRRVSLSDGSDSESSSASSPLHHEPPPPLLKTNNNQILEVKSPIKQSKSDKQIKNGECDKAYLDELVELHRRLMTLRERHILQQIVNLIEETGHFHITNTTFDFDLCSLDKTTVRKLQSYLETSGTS
Hits are given with their value.

Screening CN(C)C(=O)COC(=O)c1cccnc1Nc1ccccc1F returned EWS-Fli inh inactive, PAX8 reporter inactive, INS-1E GSIS act 79.5, XiGFP reactiv inactive and AF4-AF9 inh inactive.
Screening COc1cccc(-c2ccc3c(c2)[C@H]2[C@H](CCN2S(=O)(=O)c2ccccc2F)[C@@H](CO)N3)c1 returned EWS-Fli inh inactive, PAX8 reporter 101, PGC1a acetyl inh inactive, INS-1E GSIS act inactive, XiGFP reactiv inactive and AF4-AF9 inh inactive.
For CCOC(=O)C1=C(c2ccccc2)NC(N)=NC1c1ccc(OCc2ccc(Cl)cc2)c(OC)c1 (centres undefined) the results were EWS-Fli inh inactive, PAX8 reporter inactive, PGC1a acetyl inh inactive, INS-1E GSIS act inactive, XiGFP reactiv inactive and AF4-AF9 inh 26.6.
Screening C[C@H]1CN([C@@H](C)CO)C(=O)c2cccc(NS(C)(=O)=O)c2O[C@@H]1CN(C)CC1CC1 returned EWS-Fli inh inactive, PAX8 reporter inactive, PGC1a acetyl inh inactive, INS-1E GSIS act inactive, XiGFP reactiv inactive and AF4-AF9 inh inactive.
COC(=O)CCC(=O)NC(=S)Nc1sc(C)c(C)c1C(N)=O was read as PAX8 reporter inactive, INS-1E GSIS act inactive and XiGFP reactiv inactive.
Cc1ccc2nc(-c3cccc(N)c3)oc2c1 was read as EWS-Fli inh 59, PGC1a acetyl inh inactive, INS-1E GSIS act inactive and AF4-AF9 inh inactive.
`CCOc1ccc(C(NC(=O)CC)c2c(O)ccc3ccccc23)cc1` (centres undefined) gave EWS-Fli inh inactive, PAX8 reporter inactive, PGC1a acetyl inh inactive, INS-1E GSIS act inactive, XiGFP reactiv inactive and AF4-AF9 inh inactive.
For COc1ccc(S(=O)(=O)N2CC[C@@H]3[C@H]2c2cc(C#Cc4ccccc4OC)ccc2N[C@@H]3CO)cc1 the results were EWS-Fli inh inactive, PAX8 reporter inactive, PGC1a acetyl inh inactive, INS-1E GSIS act inactive, XiGFP reactiv inactive and AF4-AF9 inh inactive.
For C#CCN(C[C@@H]1[C@@H](OC(=O)NCc2ccccc2F)[C@@H](OC(=O)NCc2ccccc2F)Cn2c(=O)ccc(=O)n21)S(=O)(=O)c1ccc(C)cc1 the results were EWS-Fli inh inactive, PAX8 reporter 105, PGC1a acetyl inh 60, INS-1E GSIS act inactive, XiGFP reactiv inactive and AF4-AF9 inh inactive.
`O=C(NCc1ccc(Cl)cc1)c1cc(=O)[nH]c2ccc(S(=O)(=O)N3CCOCC3)cc12` gave EWS-Fli inh inactive, PAX8 reporter inactive, PGC1a acetyl inh inactive, INS-1E GSIS act 55.3, XiGFP reactiv inactive and AF4-AF9 inh inactive.
O=C(CCl)Nc1ccc(N2CCCCCC2)cc1 was read as EWS-Fli inh inactive, PAX8 reporter inactive, INS-1E GSIS act inactive, XiGFP reactiv inactive and AF4-AF9 inh 50.9.
Screening Cn1c(=O)oc2cc(S(=O)(=O)N3CCc4ccccc43)ccc21 returned EWS-Fli inh inactive, PAX8 reporter inactive, PGC1a acetyl inh inactive, INS-1E GSIS act inactive, XiGFP reactiv inactive and AF4-AF9 inh inactive.
For CCCCCCCC[n+]1cccc(C(=O)N(CC)CC)c1 the results were EWS-Fli inh inactive, PAX8 reporter inactive, INS-1E GSIS act inactive, XiGFP reactiv inactive and AF4-AF9 inh inactive.
CC(=O)N1[C@@H](CO)[C@@H]2c3ccccc3N(S(=O)(=O)c3ccc(F)cc3)C[C@@H]21 was read as EWS-Fli inh inactive, PAX8 reporter inactive, PGC1a acetyl inh inactive, INS-1E GSIS act inactive and XiGFP reactiv inactive.
`CC[C@@]1(C(=O)OC)N[C@H](CN(C)C(=O)c2ccc(C(C)(C)C)cc2)[C@@H]2C(=O)N(Cc3ccccc3)C(=O)[C@@H]21` gave EWS-Fli inh inactive, PAX8 reporter inactive, INS-1E GSIS act inactive, XiGFP reactiv inactive and AF4-AF9 inh inactive.
`C[C@@H](C(=O)NC1CCN(Cc2ccccc2)CC1)N1C(=O)N2CCc3c([nH]c4ccccc34)[C@@]2(C)C1=O` gave EWS-Fli inh inactive, PGC1a acetyl inh inactive, INS-1E GSIS act inactive and AF4-AF9 inh inactive.
`Cc1ccc(/C=C2\SC(=S)N(CCCC(=O)Nc3ccccc3C(=O)O)C2=O)cc1` gave EWS-Fli inh inactive, PAX8 reporter inactive, INS-1E GSIS act inactive, XiGFP reactiv inactive and AF4-AF9 inh inactive.
`CC=Cc1ccc2n(c1=O)C[C@H]1[C@H](CO)[C@@H](C(=O)NCc3ccc(F)cc3)N(C)[C@@H]21` (mixture of isomers) gave EWS-Fli inh inactive, PAX8 reporter inactive, PGC1a acetyl inh inactive, INS-1E GSIS act inactive, XiGFP reactiv inactive and AF4-AF9 inh inactive.

Screens from PubChem.
